Results from publication PMC5237703 (Acta Pharmaceutica Sinica. B, 2016).
Read-outs that look alike come from different tables or passages of the source.

Columns and labels:
[1] = system: breast carcinoma cell line MDA-MB-231; test: MTT cytotoxicity assay, MDA-MB-231; assay type: cell-based; conditions: read-out: IC50 Breast MDAMB-231
How it was run: (§1)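 Cells grown as adherent monolayers in DMEM with 10% FBS at 37 °C under humidified 5% CO2. Cells were trypsin-harvested and seeded at 5×10^3 per well, then graded concentrations of test compound were added for 72 h. MTT (4 mg/mL solution) was added for 4 h, formazan dissolved in DMSO and A570 read. IC50 derived from percent survival; mean ± SD, 2–3 experiments in triplicate.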

COX-1 = molecular target: T1, COX-1 (Ovis aries, UniProt P05979); test: COX-1 inhibition, chromogenic TMPD oxidation assay; assay type: biochemical, Ram
T1 sequence (P05979 25-600): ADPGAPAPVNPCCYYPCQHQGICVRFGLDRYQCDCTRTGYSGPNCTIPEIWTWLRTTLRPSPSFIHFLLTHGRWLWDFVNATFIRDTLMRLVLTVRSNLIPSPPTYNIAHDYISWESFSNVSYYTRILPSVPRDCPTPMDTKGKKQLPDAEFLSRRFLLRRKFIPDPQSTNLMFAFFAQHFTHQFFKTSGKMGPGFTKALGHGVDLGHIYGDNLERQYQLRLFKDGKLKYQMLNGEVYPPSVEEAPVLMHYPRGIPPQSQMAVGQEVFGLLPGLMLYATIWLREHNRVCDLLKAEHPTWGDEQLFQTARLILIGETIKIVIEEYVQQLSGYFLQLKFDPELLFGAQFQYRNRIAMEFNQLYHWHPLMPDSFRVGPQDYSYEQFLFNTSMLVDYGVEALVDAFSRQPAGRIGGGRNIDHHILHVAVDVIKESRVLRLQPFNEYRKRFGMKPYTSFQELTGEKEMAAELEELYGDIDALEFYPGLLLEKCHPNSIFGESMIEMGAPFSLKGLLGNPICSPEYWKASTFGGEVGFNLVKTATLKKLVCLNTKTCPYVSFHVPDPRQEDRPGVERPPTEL

MCF-7 (breast cancer) = test: MTT cytotoxicity assay, MCF-7; assay type: cell-based, human; conditions: read-out: IC50 Breast MCF-7
How it was run: (§2)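 Media: EMEM for MCF-7, McCoy's 5a for SaOS-2, RPMI-1640 for K562, each with NaHCO3, sodium pyruvate, 10% fetal calf serum and 1% penicillin/streptomycin. Culture at 37 °C, humidified 5% CO2. Seeded 5×10^3 cells/well and exposed to graded test compound for 72 h. MTT for 4 h, DMSO solubilisation, A570. IC50 from percent survival; mean ± SD, 2–3 experiments in triplicate.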

[2] = system: Lung cancer cell line A549; test: MTT cytotoxicity assay, A549; assay type: cell-based
[3] = system: colon carcinoma cell line HCT-15; test: MTT cytotoxicity assay, HCT-15; assay type: cell-based; conditions: read-out: IC50 Colon HCT15
How it was run: as §1

[4] = system: K562 (myelogenous leukemia); test: MTT cytotoxicity assay, K562; assay type: cell-based, human; conditions: read-out: IC50 Blood K562
How it was run: as §2

Recombinant human COX-2 = molecular target: T2, Recombinant human COX-2 (Homo sapiens, UniProt P35354); test: biochemical; assay type: biochemical; conditions: for Selectivity ratio COX-2/COX-1: ratio of IC50 COX-2 to IC50 COX-1; for IC50: TMPD oxidation at 603 nm
T2 sequence (P35354 18-604): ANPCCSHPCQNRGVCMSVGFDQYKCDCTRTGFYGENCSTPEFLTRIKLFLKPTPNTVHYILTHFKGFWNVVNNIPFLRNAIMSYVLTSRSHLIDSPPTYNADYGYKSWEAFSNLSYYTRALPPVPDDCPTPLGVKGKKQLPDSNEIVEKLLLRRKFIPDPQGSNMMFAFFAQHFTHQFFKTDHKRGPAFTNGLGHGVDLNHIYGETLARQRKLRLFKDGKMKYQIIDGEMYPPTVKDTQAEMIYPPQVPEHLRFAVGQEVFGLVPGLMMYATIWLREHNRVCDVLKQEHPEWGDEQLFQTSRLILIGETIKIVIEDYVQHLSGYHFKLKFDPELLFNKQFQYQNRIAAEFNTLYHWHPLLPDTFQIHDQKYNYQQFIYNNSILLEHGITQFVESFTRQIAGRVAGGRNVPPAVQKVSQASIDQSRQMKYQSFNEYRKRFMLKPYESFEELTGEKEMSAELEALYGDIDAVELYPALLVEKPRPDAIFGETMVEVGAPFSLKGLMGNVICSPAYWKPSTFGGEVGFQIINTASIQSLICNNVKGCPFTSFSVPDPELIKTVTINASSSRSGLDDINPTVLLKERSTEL

[5] = system: pancreatic cancer cell line PANC-1; test: MTT cytotoxicity assay, PANC-1; assay type: cell-based; conditions: read-out: IC50 Pancreas PANC-1
How it was run: as §1

SaOS-2 (osteosarcoma) = test: MTT cytotoxicity assay, SaOS-2; assay type: cell-based, human; conditions: read-out: IC50 Bone SaoS2
How it was run: as §2

[6] = system: breast carcinoma cell line MDA-MB-468; test: MTT cytotoxicity assay, MDA-MB-468; assay type: cell-based; conditions: read-out: IC50 Breast MDAMB-468
How it was run: as §1

[7] = system: prostatic cancer cell line DU-145; test: MTT cytotoxicity assay, DU-145; assay type: cell-based; conditions: read-out: IC50 Prostate DU-145
How it was run: as §1

[8] = system: human embryonic kidney cells HEK293; test: MTT cytotoxicity assay, HEK293; assay type: cell-based; conditions: read-out: IC50 Normal HEK293
How it was run: as §1

mouse fibroblast KB-31 = test: MTT cytotoxicity assay, KB-31; assay type: cell-based; conditions: KB 3-1, 72 h, read-out: IC50 Mouse fibroblast KB-31
How it was run: as §1

[9] = read-out: IC50 COX-1, COX-1 from Ram seminal vesicles, TMPD oxidation at 603 nm
[10] = read-out: IC50 COX-2, recombinant human COX-2
[11] = MTT, 72 h incubation, non-cancerous cell line

| Compound | IC50 ([1]; MTT, 72 h incubation) [µM] | IC50 (COX-1; [9]) [µM] | IC50 (MCF-7 (breast cancer); MTT, 72 h incubation) [µM] | IC50 ([2]; read-out: IC50 Lung A549, MTT) [µM] | IC50 ([3]; MTT, 72 h incubation) [µM] | IC50 ([4]; MTT, 72 h incubation) [µM] | Selectivity ratio COX-2/COX-1 (Recombinant human COX-2) | IC50 (Recombinant human COX-2; [10]) [µM] | IC50 ([5]; MTT, 72 h incubation) [µM] | IC50 (SaOS-2 (osteosarcoma); MTT, 72 h incubation) [µM] | IC50 ([6]; MTT, 72 h incubation) [µM] | IC50 ([7]; MTT, 72 h incubation) [µM] | IC50 [8, 11] [µM] | further results |
| --- | --- | --- | --- | --- | --- | --- | --- | --- | --- | --- | --- | --- | --- | --- |
| 4-(3-(4-Fluorophenyl)-3H-imidazo[4,5-b]pyridin-2-yl)-2-methoxyphenol [Compound 3d] | > 100 | 42.7 ± 2.5 | 72 | > 100 | > 100 | 57 | 0.60 | 25.6 ± 1 | > 100 | 71.5 | > 100 | > 100 | > 100 | – |
| 5-(3-(3,4-Dimethoxyphenyl)-3H-imidazo[4,5-b]pyridin-2-yl)-2-methoxyphenol [Compound 3h] | > 100 | 18.5 | 53 | > 100 | 66.9 | 54.5 | 0.83 | 15.4 ± 3.1 | 57.7 | 59 | > 100 | > 100 | 80 | – |
| 5-(3-(4-Fluorophenyl)-3H-imidazo[4,5-b]pyridin-2-yl)-2-methoxyphenol [Compound 3e] | > 100 | 16.8 ± 0.1 | 60 | > 100 | > 100 | 53 | 16.58 | 279 ± 7.2 | > 100 | 62.5 | 78.8 | > 100 | > 100 | – |
| Oc1cccc(-c2nc3cccnc3n2-c2ccc(F)cc2)c1 [Compound 3a, 3-(3-(4-Fluorophenyl)-3H-imidazo[4,5-b]pyridin-2-yl)phenol] | – | – | – | – | – | – | 3.59 | – | – | – | – | – | – | IC50 ([1]; Homo sapiens, MDA-MB-231, 72 h): > 100 µM; IC50 (COX-1): 10 ± 0.01 µM; IC50 (MCF-7 (breast cancer); Homo sapiens, MCF7, 72 h): 61.5 µM; IC50 ([2]; Homo sapiens, A549, read-out: IC50 Lung A549): > 100 µM; IC50 ([3]; Homo sapiens, HCT-15, 72 h): > 100 µM; IC50 ([4]; Homo sapiens, K562, 72 h): 49 µM; IC50 (Recombinant human COX-2; IC50 COX-2, recombinant human COX-2): 35.9 ± 2 µM; IC50 ([5]; Homo sapiens, PANC-1, 72 h): > 100 µM; IC50 (SaOS-2 (osteosarcoma); Homo sapiens, SAOS-2, 72 h): 64 µM; IC50 ([6]; Homo sapiens, MDA-MB-468, 72 h): > 100 µM; IC50 (mouse fibroblast KB-31): > 100 µM; IC50 ([7]; Homo sapiens, DU-145, 72 h): > 100 µM; IC50 ([8]; Homo sapiens, HEK293, 72 h): > 100 µM |
